WT yeast gro inh = growth inhibition of WT strain, primary screen, mitochondrial fusion inhibitor project, WT and mutant strains, chemical genetic | 190,000 compounds, 2.1% hits | AID 1362, 2008 | mitochondrial fusion phenotypic screen | inhibition, % at 10 µM; in the data active = inhibition above about 58%; tested in S. cerevisiae
Arbovirus anti = antivirals against arbovirus infection, primary screen, cell-based, full library, 10K replicate subset | AID 1251, 2008 | arbovirus infection cell-based antiviral screen | inhibition, % at 10 µM | 200,000 compounds, 0.37% hits; in the data active = inhibition above about 30%
RAM inhibit = inhibitors of the yeast RAM network, primary screen, dse1pr::URA3 reporter, 5-FOA selection | AID 868, 2007 | 190,000 compounds, 1.8% hits | inhibition, % at 50 µM | S. cerevisiae dse1pr::URA3 reporter, 5-FOA growth OD615, 2 d; analog-sensitive cbk1-as2 kinase mutant strain;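 active = inhibition above a set limit, 3 SD over mean compound inhibition, cut at about 8.4% in these data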;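 also: 0% = DMSO-only wells with no growth and 100% = 10 µM 1-NA-PP1 full growth; inhibition rescues growth on 5-FOA so higher OD means more RAM inhibition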
Hck Nef HTS = inhibitors of Nef-activated human Hck kinase, primary screen, biochemical, Z-Lyte FRET, 384-well, Hck-YEEI | Tyrosine-protein kinase HCK (Homo sapiens), P08631 | Recombinant Hck-YEEI plus Nef, Z-Lyte FRET kinase assay | inhibition, % at 20 µM | 220,000 compounds, 0.68% hits | AID 463187, 2010;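 active = Hck-Nef kinase inhibition above about 50%, limit read from the data; inactive = inhibition below that limit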;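 also: 0% = DMSO with Hck plus Nef and 100% = Hck alone without Nef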
Target sequence (P08631 whole entry, looked up): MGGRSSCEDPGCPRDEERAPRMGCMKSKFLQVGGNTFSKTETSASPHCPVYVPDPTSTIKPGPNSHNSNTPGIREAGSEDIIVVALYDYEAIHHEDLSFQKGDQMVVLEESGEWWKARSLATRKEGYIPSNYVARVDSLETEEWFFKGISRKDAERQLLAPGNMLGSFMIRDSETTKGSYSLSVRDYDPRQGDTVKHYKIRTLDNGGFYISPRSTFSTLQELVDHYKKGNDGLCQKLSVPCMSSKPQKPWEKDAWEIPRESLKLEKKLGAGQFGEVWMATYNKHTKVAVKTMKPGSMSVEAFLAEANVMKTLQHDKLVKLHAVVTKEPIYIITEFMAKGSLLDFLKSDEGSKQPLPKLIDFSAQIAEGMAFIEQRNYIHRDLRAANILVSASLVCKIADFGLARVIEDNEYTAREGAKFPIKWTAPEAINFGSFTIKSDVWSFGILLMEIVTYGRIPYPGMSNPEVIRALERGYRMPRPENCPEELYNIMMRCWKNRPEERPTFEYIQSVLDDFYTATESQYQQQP
Calb biofilm kill = clotrimazole potentiators killing C. albicans biofilm, primary screen, 4-compound mixtures; C. albicans biofilm persisters + clotrimazole, fluorescence viability; primary screen in compound mixtures of four per well; AID 1242, 2008; inhibition, % at 7.6 µM; 120,000 compounds, 0.02% hits;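 active = inhibition above 30.3% in the primary screen of four-compound pools, then above 30% when the compound was retested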;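 also: compounds exposed to preformed 24 h biofilms for 48 h; 0% = untreated biofilm control and 100% = clotrimazole plus chlorhexidine kill blank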
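System: C. albicans CAF4-2 wild-type biofilms; Medium: RPMI/MOPS medium, pH 7.0; Reagent: Clotrimazole, 50 µg/mL; Times: biofilm formation 24 h, compound exposure 48 h, 37 °C; Detection: 2-h Alamar Blue fluorescence, 535/590 nm excitation/emission; Evaluation: percent inhibition of biofilm viability.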
NCF1 inh = p47phox/p22phox peptide binding inhibitors, primary screen, biochemical, uHTS, NADPH oxidase regulatory subunit. Neutrophil cytosol factor 1 (Homo sapiens), P14598. 220,000 compounds, 0.53% hits. fluorescence polarization, 2 h. inhibition, % at 24.7 µM;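 active = inhibition above about 30%, limit read from the data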;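 also: 0% = p47phox with labelled peptide and 100% = labelled peptide alone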
Starred values were filed as active, the others as inactive; · = no result shown; ! = a repeat was not active. This is a sample that favours compounds with a hit; in the whole collection about 4.6% have one here.

SMILES | WT yeast gro inh | Arbovirus anti | RAM inhibit | Hck Nef HTS | Calb biofilm kill | NCF1 inh
CCC1(C)C(Nc2c(C)cccc2C)=NC(=S)N1c1ccc(NC(C)=O)cc1 (stereo not given) | -6.0 | -1.4 | 1.6 | -0.7 | 16.0 | -10.9
COc1ccc(Cc2nn3c(-c4ccccc4Br)nnc3s2)cc1 | -4.1 | -8.7 | 1.1 | -3.7 | · | -2.6
COc1cc(C(=O)Nc2nc(-c3ccc(F)cc3)cs2)ccc1OCC(=O)N1CCOCC1 | 6.4 | 83.3* | -0.3 | 0.7 | 14.7 | -23.8
O=[N+]([O-])c1ccc(Oc2ccc(/C=N/O)cc2)nc1 | 0.5 | -1.2 | 0.4 | 15.2 | 24.4 | -5.6
COc1ccc(-c2nc(C#N)c(NCc3ccc(F)cc3)o2)cc1OC | -4.2 | 19.7 | 8.9* | 0.1 | · | -7.9
Cn1c(CCN2CCN(c3ccccc3)CC2)nc2cc(NC(=O)c3ccco3)ccc21 | 75.7* | -8.2 | 0.7 | 0.7 | · | -13.7
CCCCc1ccc(-n2c(Cc3cccs3)n[nH]c2=S)cc1 | 73.7* | -6.7 | 0.5 | 24.4 | 14.8 | -1.9
CCCc1c(OCCCCc2nn[nH]n2)ccc(C(C)=O)c1O | -1.6 | 34.8*! | 1.2 | 0.5 | 8.5 | -0.8
O=C(c1ccccc1)c1ccc2nc(-c3ccco3)c(-c3ccco3)nc2c1 | 24.2 | -14.2 | 6.9 | 58.5* | 17.4 | -8.1
CC1CCC(C(C)C)C(OC(=O)Cn2c(-c3ccc(Br)cc3)[n+](C)c3ccccc32)C1 (stereo not given) | 65.9*! | -33.1 | -0.2 | 11.5 | 11.2 | 9.5
COc1ccc(NC(=O)c2cc3n(n2)C(C(F)(F)F)CC(c2ccc4c(c2)OCO4)N3)cc1OC (stereo not given) | 67.8* | -36.8 | 4.7 | 5.4 | · | -12.6
CCOC(=O)C1=C(O)/C(=C/c2ccc(OCC(=O)O)c(OCC)c2)SC1=Nc1ccc(OC)cc1 | -2.8 | -0.1 | 9.4* | 2.3 | 12.8 | -52.5
COP(=O)(OC)C(Nc1ccc([N+](=O)[O-])cc1)c1ccccc1 (stereo not given) | · | · | · | 3.1 | 17.7 | -11.2
CN1c2ccc(Cl)cc2C(=O)NC1C1CC=CCC1 (stereo not given) | · | · | · | -4.4 | 22.4 | 0.4
CCOc1ccc2nc(NS(C)(=O)=O)sc2c1 | -9.8 | -5.6 | 1.9 | 0.3 | · | -8.0
S=C1NCCc2ccc(Cl)cc2C1c1ccccc1 (stereo not given) | 70.8* | -8.4 | 0.2 | 0.8 | 13.8 | -7.7
COc1ccc(/C=C/C(=O)NC(=S)Nc2ccc(S(=O)(=O)Nc3ccc(OC)nn3)cc2)cc1 | -4.7 | 1.8 | 4.9 | 0.1 | 14.4 | -20.6
COCCCNc1nc(-c2ccncc2)nc2ccccc12 | -6.4 | 32.6* | 1.9 | 4.1 | · | -9.2
C=CCn1c(=S)[nH]c2sccc2c1=O | -7.4 | -7.3 | 0.1 | 20.8 | 4.6 | -9.2
COc1ccc(C2N(c3ccc(Cl)cc3)N=C(C(C)=O)N(C)N2C(C)=O)cc1 (stereo not given) | 66.9* | -7.1 | 2.3 | 21.5 | -0.4 | -10.6
Clc1ccc(-n2ncc3c(NCc4ccco4)ncnc32)cc1 | 4.7 | -14.8 | 6.9 | -0.8 | · | -6.8
C=CCn1cc(/C=N/NC(=O)COc2cccc3cccnc23)c2ccccc21 | -3.3 | -8.6 | 3.7 | 71.2* | 11.2 | 47.4*
Cc1ccc(OCc2ccc(C(=O)Nc3nc4ccccc4n3Cc3ccccc3)o2)c([N+](=O)[O-])c1 | · | -45.3 | 2.2 | 39.9 | · | 32.0*
Clc1cccc(Cl)c1CSc1nnc(/C=C/c2ccccc2)o1 | 24.3 | 7.7 | 10.7* | -1.1 | · | -6.1
CCCCN1C=C(C(=O)OC)C(c2ccccc2C(F)(F)F)C(C(=O)OC)=C1 | 2.7 | 8.1 | 4.2 | -9.1 | · | -9.3
C=CCN=C(NC#N)SCc1ccccc1Cl | -3.8 | 0.5 | 2.8 | 2.9 | · | -4.5
NC(=S)n1[nH]c(-c2ccc([N+](=O)[O-])cc2)c(N=Nc2ccccc2[N+](=O)[O-])c1=O | 8.8 | -10.0 | 5.0 | 45.0 | 10.5 | 30.1*
O=C(Nc1ccc(Cl)cc1)N1CCN(c2ccc3nnc(-c4ccc(F)cc4)n3n2)CC1 | 80.3* | 4.9 | 1.6 | -5.4 | · | -17.7

Compound activity (PubChem)
